Source: PubChem BioAssay
ERAP1 inh – human ERAP1 aminopeptidase inhibitors, primary screen, biochemical, single point, plate reader; Endoplasmic reticulum aminopeptidase 1 (Homo sapiens), Q9NZ08; recombinant ERAP1, Leu-AMC fluorescence, 60 min; inhibition, % at 10.7 µM; actives 0.15% (n = 340,000);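 active = mean replicate inhibition of at least 30%, or all replicates individually reaching that 30% level; inactive = mean below 30% and not every replicate reaching it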
Target sequence (Q9NZ08 whole entry, looked up): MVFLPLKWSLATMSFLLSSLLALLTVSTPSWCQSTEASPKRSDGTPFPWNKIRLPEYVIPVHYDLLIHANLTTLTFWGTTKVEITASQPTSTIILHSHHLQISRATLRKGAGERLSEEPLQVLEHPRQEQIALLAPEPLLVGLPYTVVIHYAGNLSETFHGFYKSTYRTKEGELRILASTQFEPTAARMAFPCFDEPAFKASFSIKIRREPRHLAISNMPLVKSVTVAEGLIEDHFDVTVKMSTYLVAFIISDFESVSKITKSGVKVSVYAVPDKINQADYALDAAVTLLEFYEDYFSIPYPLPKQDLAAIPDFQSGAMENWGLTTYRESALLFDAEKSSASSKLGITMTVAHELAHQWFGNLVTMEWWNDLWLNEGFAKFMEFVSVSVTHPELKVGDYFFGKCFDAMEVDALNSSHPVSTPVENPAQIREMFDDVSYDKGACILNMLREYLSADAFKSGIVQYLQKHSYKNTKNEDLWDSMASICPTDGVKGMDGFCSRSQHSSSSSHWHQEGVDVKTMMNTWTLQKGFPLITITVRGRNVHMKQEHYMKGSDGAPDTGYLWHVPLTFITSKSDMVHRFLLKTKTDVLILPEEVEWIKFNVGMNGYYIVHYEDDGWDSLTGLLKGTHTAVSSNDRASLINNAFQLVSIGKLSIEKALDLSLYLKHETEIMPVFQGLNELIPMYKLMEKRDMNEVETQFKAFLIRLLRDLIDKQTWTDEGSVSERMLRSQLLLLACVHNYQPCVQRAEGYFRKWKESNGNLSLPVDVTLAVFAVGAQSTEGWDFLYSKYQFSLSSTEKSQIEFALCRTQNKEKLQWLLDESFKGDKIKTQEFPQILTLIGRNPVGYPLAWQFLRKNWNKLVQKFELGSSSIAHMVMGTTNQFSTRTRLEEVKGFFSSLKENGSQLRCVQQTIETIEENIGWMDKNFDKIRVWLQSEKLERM
E-sel inducer – E-selectin induction in HUVECs, primary screen, imaging, HUVEC, immunofluorescence imaging, single point. actives 0.37% (n = 260,000). P16581. activation, % at 7.58 µM. AID 686992, 2013. normalized: neutral wells 0, TNF-alpha wells 100;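 active = mean E-selectin-positive cell signal at least 10% of the positive control, reached in at least 60% of replicates, without over 20% cell loss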
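Read-out basis: % PE-positive cells; Test system: HUVEC primary endothelial cells; Technique: immunofluorescence imaging; Dosing: single-point compound dose.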
PglD inh – C. jejuni PglD acetyltransferase inhibitors, primary screen, biochemical, DTNB colorimetric, single point | UDP-N-acetylbacillosamine N-acetyltransferase PglD (Campylobacter jejuni) | actives 0.098% (n = 360,000) | purified PglD enzyme, DTNB colorimetric CoA detection | inhibition, % at 12.5 µM; in the data active = inhibition above about 16%, passing the limit was not always enough
SIRT5 inh – SIRT5 desuccinylase inhibitors, primary screen, biochemical, fluorescence imaging, single point, set 5 | NAD-dependent protein deacylase sirtuin-5, mitochondrial (Homo sapiens), Q9NXA8 | Purified SirT5, succinyl-peptide AMC, trypsin-coupled fluorescence | inhibition, % at 15 µM | actives 1.1% (n = 330,000); in the data active = inhibition above about 15%
DENV2 CPE – inhibitors of DENV2 cytopathic effect, primary screen, cell-based, plate reader, single concentration; DENV2-infected cells, cytopathic effect rescue; CPE inhibition, % at 9.99 µM; actives 1.7% (n = 350,000); AID 651640, 2012; in the data active = CPE inhibition above about 20%, passing the limit was not always enough; tested in BHK-21 cells
Large screens that a line does not name were inactive; ! = a repeat was not active. Sampled rows, rich in hits. Any-hit rate of the full collection: about 2.5%.

C[C@H](CO)N1C[C@H](C)[C@H](CN(C)Cc2ccc(-c3ccccc3)cc2)Oc2c(NC(=O)Nc3ccc4c(c3)OCO4)cccc2C1=O	DENV2 CPE 21
COc1ccc(C(=O)COC(=O)CCCN=C2NS(=O)(=O)c3ccccc32)c(OC)c1	DENV2 CPE 36 (no result: PglD inh)
C/C(=N\Nc1ncc(Cl)cc1Cl)c1ccc(OC(F)F)cc1	none (no result: ERAP1 inh, E-sel inducer, SIRT5 inh, DENV2 CPE)
O=C1CCCCCCC(=O)[C@H](O)C[C@H](c2ccccc2)O1	DENV2 CPE 50 (no result: PglD inh)
COc1ccc(NC(=O)/C=C/c2cccc(C(F)(F)F)c2)cn1	DENV2 CPE 23 (no result: E-sel inducer)
Cc1ccc(NC(=O)Cn2cccc2C2=NC(c3ccccc3)CO2)cc1C (stereo unspecified)	DENV2 CPE 102.6 (no result: E-sel inducer)
COc1ccc(NC(=O)/C=C/c2cccc(Br)c2)cn1	none (no result: E-sel inducer)
CNS(=O)(=O)c1cccc(C(=O)OCCCOC(=O)c2cccc(S(=O)(=O)NC)c2)c1	none (no result: E-sel inducer)
C[C@H]1CN([C@@H](C)CO)C(=O)Cc2cc(NC(=O)C3CC3)ccc2O[C@H]1CN(C)Cc1ccc2c(c1)OCO2	none
CC(=O)OC(C[N+]1(C)CCCCCC1)c1ccccc1 (stereo unspecified)	none
C[C@H]1CN([C@@H](C)CO)C(=O)c2cc(NC(=O)Nc3cccc4ccccc34)ccc2O[C@@H]1CN(C)Cc1ccc(-c2ccccc2)cc1	none
O=C(C[C@@H]1C=C[C@@H](NC(=O)c2ccccn2)[C@@H](CO)O1)NCc1cccc(F)c1	none
COc1ccccc1-c1cn(CC[C@H]2CC[C@@H](NC(=O)NC(C)C)[C@H](CO)O2)nn1	DENV2 CPE 28
CC1=CC(C)(C)[N+](C)=CN1c1ccccc1	ERAP1 inh 51.2 (no result: E-sel inducer, PglD inh, SIRT5 inh)
Nc1cccc2c(O)cccc12	DENV2 CPE 31.5 (no result: PglD inh)
Cc1ccc(C)c(Cc2c(C)nc3c(C(=O)NCc4ccc5c(c4)OCO5)cnn3c2C)c1	none (no result: E-sel inducer, PglD inh)
COC(=O)[C@H]1[C@H](CO)[C@H]2Cn3c(ccc(C4=CCCC4)c3=O)[C@H]2N1CC1CCOCC1	DENV2 CPE 71
O=C(OCc1ccccc1)N1CCC2CC1c1cc(Cl)ccc12 (stereo unspecified)	none
CC(C)Cn1c(=O)c2ccccc2n2c(CCC(=O)O)nnc12	DENV2 CPE 70
C[C@H](CO)N1C[C@H](C)[C@H](CN(C)C(=O)c2ccc3c(c2)OCO3)Oc2cc(/C=C/c3ccccc3)ccc2S1(=O)=O	SIRT5 inh 28.7
Cc1ccc(-c2ccc(CN3C(C)C(=O)N(Cc4cn(Cc5ccco5)nn4)CCS3(=O)=O)cc2)c(C)c1 (stereo unspecified)	SIRT5 inh 27.3
CC(=O)N1CC(=O)N2[C@@H](CO)[C@H](c3ccc(-c4ccc(C(=O)N(C)C)cc4)cc3)[C@@H]2C1	SIRT5 inh 23 (no result: ERAP1 inh, PglD inh)
OC[C@@H]1[C@@H](c2ccc(-c3cccc(F)c3)cc2)[C@H]2CN(CCC(F)(F)F)CCCCN12	none
CC(=O)Nc1c(-c2ccccc2Cl)c(=O)c2ccccc2n1C	none
COc1ccccc1NC(=O)N[C@@H]1C=C[C@H](CC(=O)N[C@@H](C)c2ccccc2)O[C@H]1CO	DENV2 CPE 66
COc1ccc(NC(=O)N(C)C[C@@H]2Oc3ccc(NC(=O)Nc4ccc(F)cc4)cc3CC(=O)N([C@@H](C)CO)C[C@@H]2C)cc1	DENV2 CPE 50
C(=N\N1CCN(c2ccccc2)CC1)/c1ccccc1	none
O=C1COc2ccc(C(=O)COC(=O)CCSc3ccc(Cl)cc3)cc2N1	SIRT5 inh 16 (no result: E-sel inducer, PglD inh)
CCCC#Cc1ccc2c(c1)O[C@H](CN(C)C(=O)CC)[C@H](C)CN([C@H](C)CO)S2(=O)=O	none
Cn1c(SCc2ccc(C#N)cc2)nnc1-c1cccc(Cl)c1	none (no result: ERAP1 inh, E-sel inducer, SIRT5 inh, DENV2 CPE)
COC(=O)C1=C(C)N(Cc2cccc(C(F)(F)F)c2)C(=NCc2ccc(C(F)(F)F)cc2)NC1c1ccccc1C(F)(F)F (stereo unspecified)	DENV2 CPE 28 (no result: PglD inh)
Cc1cc(C)c(S(=O)(=O)Nn2cnnc2)c(C)c1	none
O=C(c1ccccc1)c1ccccc1N1C(=O)C=CC1=O	DENV2 CPE inconclusive (no result: ERAP1 inh, PglD inh)
CC(C)C#Cc1ccc2c(c1)O[C@H](CN(C)S(=O)(=O)c1cn(C)cn1)[C@H](C)CN([C@H](C)CO)S2(=O)=O	none
CC(C)NC(=O)C1C(c2ccc(C(F)(F)F)cc2)=Nc2ccccc2N1C(=O)c1ccccc1 (stereo unspecified)	none (no result: PglD inh, SIRT5 inh)
Cc1cccc(N=N/C(=C\O)C(=O)c2cccs2)c1	none (no result: PglD inh)
COc1ccccc1NC(=O)c1ccc(S(=O)(=O)N2CCOCC2)cc1	none (no result: ERAP1 inh, E-sel inducer, SIRT5 inh, DENV2 CPE)
CC(=C/c1ccccc1)/C=N/NC(=O)c1cccs1	DENV2 CPE inconclusive (no result: E-sel inducer)
CC1=NNC(=O)C1CC(=O)N/N=C/C(C)=C/c1ccccc1 (stereo unspecified)	none (no result: E-sel inducer, PglD inh)
O=C(CC(c1ccco1)S(=O)(=O)c1ccccc1)c1ccccc1 (stereo unspecified)	SIRT5 inh 20
C[C@H]1CCCCO[C@@H](CN(C)Cc2ccc(C(F)(F)F)cc2)[C@@H](C)CN([C@@H](C)CO)C(=O)c2cc(NC(=O)CCC(F)(F)F)ccc2O1	SIRT5 inh 16.2
COc1ccc(Cl)cc1NC(=O)C(=O)N/N=C/c1cc(C)n(-c2ccc(C)cc2)c1C	none (no result: E-sel inducer)
CCOc1ccc(CCNC(=O)c2ccc(C)c(N3CCCC3=O)c2)cc1OCC	none (no result: E-sel inducer, PglD inh)
COCCNC(=O)C1(C)CCN(C(=O)c2ccc3c(c2)C(C)(C)CCC3(C)C)C1 (stereo unspecified)	none
C[C@H]1CN([C@@H](C)CO)C(=O)c2cccc(NC(=O)Nc3ccc4c(c3)OCO4)c2O[C@@H]1CN(C)Cc1ccccc1	DENV2 CPE 39 (no result: PglD inh)
O=C(CCN1CCCCC1)N[C@H]1C=C[C@@H](CC(=O)N2CCC(Cc3ccccc3)CC2)O[C@@H]1CO	none
CN1c2ccc(Br)cc2[C@H]2[C@H](CCN2S(=O)(=O)c2ccccc2F)[C@@H]1CO	DENV2 CPE 40.5
C[C@@H]1CN([C@H](C)CO)C(=O)Cc2cc(NC(=O)CCCCCC(=O)Nc3ccccc3N)ccc2O[C@H]1CN(C)Cc1ccc(Oc2ccccc2)cc1	SIRT5 inh 15
C[C@@H]1CN([C@H](C)CO)C(=O)c2cc(C3=CCCCC3)cnc2O[C@@H]1CN(C)C(=O)Nc1ccc(F)cc1	DENV2 CPE 33.7
COc1cccc(S(=O)(=O)N(C)C[C@@H]2Oc3cc(C4=CCCCC4)ccc3S(=O)(=O)N([C@@H](C)CO)C[C@@H]2C)c1	SIRT5 inh 21.4 (no result: ERAP1 inh)
